ChEMBL document CHEMBL5647695, “Cyclin-dependent kinase 9 (CDK9) is a novel prognostic marker and therapeutic target in osteosarcoma” (EBioMedicine, 2019)
The source made the active and inactive calls. The rule behind the calls is not given here.

Assays:
U2OS [1] = assay: Effect on RNAPII total protein expression in human U2OS cells at 2.5 to 20 uM incubated for 48 hrs by Western blot analysis; type: functional, cell-based; details: dose 2.5-20 µM
Outline: (§1)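 Cells seeded in 6-well plates (6 × 10^5 cells/well) and treated with 2.5, 5, 10, 20 μM for 48 h. RIPA lysates resolved by SDS-PAGE and blotted to nitrocellulose. Primary antibodies to CDK9, RNAPII ser2, total RNAPII, MCL-1, BIRC5 and tubulin (1:1000, 4 °C overnight), then IR-dye secondaries; infrared imaging. Densitometry relative to tubulin, mean ± SE in triplicate.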

U2OS [2] = assay: Cytotoxicity against human U2OS cells assessed as inhibition of cell proliferation incubated for 5 days by MTT assay; type: functional, cell-based
Outline: (§2)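 Cells in RPMI 1640 with 10% FBS, seeded at 4 × 10^3 cells/well in 96-well plates and exposed to 0, 2.5, 5, 10, 20 μM for 5 days. MTT (5 mg/mL stock) added for 4 h at 37 °C; formazan dissolved in acid isopropanol and read at 490 nm. IC50 from the dose–response; mean ± SE of 2 experiments in triplicate.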

KHOS/NP [3] = assay: Cytotoxicity against human KHOS/NP cells assessed as inhibition of cell proliferation incubated for 5 days by MTT assay; type: functional, cell-based; outline: as §2
U2OS [4] = assay: Cytotoxicity against human U2OS cells assessed as morphological changes incubated for 3 days by microscopic analysis; type: functional, cell-based; details: dose 2.5-20 µM, time 3.0 day
Outline: (§3)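 Cells treated with 0, 2.5, 5, 10, 20 μM for 72 h, then examined by light microscopy for morphology and number of viable cells.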

KHOS/NP [5] = assay: Cytotoxicity against human KHOS/NP cells assessed as morphological changes incubated for 3 days by microscopic analysis; type: functional, cell-based; details: dose 2.5-20 µM, time 3.0 day; outline: as §3
U2OS [6] = assay: Cytotoxicity against human U2OS cells assessed as reduction in viable cell number incubated for 3 days by microscopic analysis; type: functional, cell-based; details: dose 2.5-20 µM, time 3.0 day; outline: as §3
KHOS/NP [7] = assay: Cytotoxicity against human KHOS/NP cells assessed as reduction in viable cell number incubated for 3 days by microscopic analysis; type: functional, cell-based; details: dose 2.5-20 µM, time 3.0 day; outline: as §3
[8] = molecular target: Cyclin-dependent kinase 9 (Homo sapiens) (UniProt P50750); assay: Inhibition of CDK9 in human U2OS cells assessed as reduction in phosphorylated RNAPII protein expression at Ser2 residue incubated for 48 hrs by Western blot analysis; type: cell-based; details: dose 2.5-20 µM; outline: as §1
[9] = molecular target: Cyclin-dependent kinase 9 (Homo sapiens) (UniProt P50750); assay: Inhibition of CDK9 in human KHOS/NP cells assessed as reduction in phosphorylated RNAPII protein expression at Ser2 residue incubated for 48 hrs by Western blot analysis; type: cell-based; details: dose 2.5-20 µM; outline: as §1
[10] = molecular target: Cyclin-dependent kinase 9 (Homo sapiens) (UniProt P50750); assay: Inhibition of CDK9 in human U2OS cells assessed as reduction in MCL-1 protein expression incubated for 48 hrs by Western blot analysis; type: cell-based; details: dose 2.5-20 µM; outline: as §1
[11] = molecular target: Cyclin-dependent kinase 9 (Homo sapiens) (UniProt P50750); assay: Inhibition of CDK9 in human KHOS/NP cells assessed as reduction in MCL-1 protein expression incubated for 48 hrs by Western blot analysis; type: cell-based; details: dose 2.5-20 µM; outline: as §1
[12] = molecular target: Cyclin-dependent kinase 9 (Homo sapiens) (UniProt P50750); assay: Inhibition of CDK9 in human U2OS cells assessed as reduction in BIRC5 protein expression incubated for 48 hrs by Western blot analysis; type: cell-based; details: dose 2.5-20 µM; outline: as §1
[13] = molecular target: Cyclin-dependent kinase 9 (Homo sapiens) (UniProt P50750); assay: Inhibition of CDK9 in human KHOS/NP cells assessed as reduction in BIRC5 protein expression incubated for 48 hrs by Western blot analysis; type: cell-based; details: dose 2.5-20 µM; outline: as §1
KHOS/NP [14] = assay: Effect on RNAPII total protein expression in human KHOS/NP cells at 2.5 to 20 uM incubated for 48 hrs by Western blot analysis; type: functional, cell-based; details: dose 2.5-20 µM; outline: as §1
U2OS [15] = assay: Effect on CDK9 protein expression in human U2OS cells at 2.5 to 20 uM incubated for 48 hrs by Western blot analysis; type: functional, cell-based; details: dose 2.5-20 µM; outline: as §1
KHOS/NP [16] = assay: Effect on CDK9 protein expression in human KHOS/NP cells at 2.5 to 20 uM incubated for 48 hrs by Western blot analysis; type: functional, cell-based; details: dose 2.5-20 µM; outline: as §1
U2OS [17] = assay: Induction of apoptosis in human U2OS cells assessed as viable cells at 10 uM by Annexin V/PI staining based flow cytometry analysis (reference value: 94.5%); type: functional; details: read-out: Activity
U2OS [18] = assay: Induction of apoptosis in human U2OS cells assessed as early apoptotic cells at 10 uM by Annexin V/PI staining based flow cytometry analysis (reference value: 5%); type: functional
U2OS [19] = assay: Induction of apoptosis in human U2OS cells assessed as late apoptotic cells at 10 uM by Annexin V/PI staining based flow cytometry analysis (reference value: 0.4%); type: functional
U2OS [20] = assay: Induction of apoptosis in human U2OS cells assessed as dead cells at 10 uM by Annexin V/PI staining based flow cytometry analysis (reference value: 0.1%); type: functional
KHOS/NP [21] = assay: Induction of apoptosis in human KHOS/NP cells assessed as viable cells at 10 uM by Annexin V/PI staining based flow cytometry analysis (reference value: 94.1%); type: functional; details: read-out: Activity
KHOS/NP [22] = assay: Induction of apoptosis in human KHOS/NP cells assessed as early apoptotic cells at 10 uM by Annexin V/PI staining based flow cytometry analysis (reference value: 5.3%); type: functional
KHOS/NP [23] = assay: Induction of apoptosis in human KHOS/NP cells assessed as late apoptotic cells at 10 uM by Annexin V/PI staining based flow cytometry analysis (reference value: 0.3%); type: functional
U2OS [24] = assay: Inhibition of colony formation in human U2OS cells assessed as reduction in colony number and size incubated for 12 days by Giemsa staining based analysis; type: functional, cell-based; details: dose 5-10 µM, time 12.0 day
Outline: (§4)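 Seeded at 150 cells/well in 12-well plates with 0, 5 or 10 μM inhibitor; 12 days at 37 °C. Colonies fixed 10 min in methanol, stained 20 min with 10% Giemsa and photographed.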

KHOS/NP [25] = assay: Inhibition of colony formation in human KHOS/NP cells assessed as reduction in colony number and size incubated for 12 days by Giemsa staining based analysis; type: functional, cell-based; details: dose 5-10 µM, time 12.0 day; outline: as §4
U2OS [26] = assay: Inhibition of cell migration in human U2OS cells at 10 uM by wound healing assay; type: functional, cell-based; details: time 24-72 hrs
Outline: (§5)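 Monolayers of 4 × 10^5 cells/well in 6-well plates, grown overnight, scratched with two parallel lines, then exposed to 10 μM in 2% FBS medium for 72 h. Photographed at 0, 24, 48, 72 h; width measured at five sites per image. Migration distance = (width at 0 h − width at time point)/2.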

KHOS/NP [27] = assay: Inhibition of cell migration in human KHOS/NP cells at 10 uM by wound healing assay; type: functional, cell-based; details: time 24-72 hrs; outline: as §5
U2OS [28] = assay: Antitumor activity against human U2OS cells cultured as 3D spheroids assessed as reduction in spheroid diameter at 10 uM incubated for 12 days with media replacement for every 24 to 48 hrs and measured every 2 days by Calcein AM staining based fluorescence microscopic analysis relative to control; type: functional; set-up: scale not given: the % may be the effect or the level left; details: time 12 day
Outline: (§6)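 Spheroids grown in 3D hydrogel culture plates, 2 × 10^5 cells/well, with 10 μM inhibitor added at seeding; untreated cells as blank control. 37 °C, 5% CO2, medium changed every 24–48 h. Diameter photographed every 2 days; at 12 days spheroids harvested, stained 15 min with 0.25 μM Calcein AM and imaged by fluorescence microscopy. Mean ± SE of 2 experiments in triplicate.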

KHOS/NP [29] = assay: Antitumor activity against human KHOS/NP cells cultured as 3D spheroids assessed as reduction in spheroid diameter at 10 uM incubated for 12 days with media replacement for every 24 to 48 hrs and measured every 2 days by Calcein AM staining based fluorescence microscopic analysis relative to control; type: functional; set-up: scale not given: the % may be the effect or the level left; details: time 12 day; outline: as §6

Sequence of Cyclin-dependent kinase 9 (Homo sapiens) (P50750 whole entry): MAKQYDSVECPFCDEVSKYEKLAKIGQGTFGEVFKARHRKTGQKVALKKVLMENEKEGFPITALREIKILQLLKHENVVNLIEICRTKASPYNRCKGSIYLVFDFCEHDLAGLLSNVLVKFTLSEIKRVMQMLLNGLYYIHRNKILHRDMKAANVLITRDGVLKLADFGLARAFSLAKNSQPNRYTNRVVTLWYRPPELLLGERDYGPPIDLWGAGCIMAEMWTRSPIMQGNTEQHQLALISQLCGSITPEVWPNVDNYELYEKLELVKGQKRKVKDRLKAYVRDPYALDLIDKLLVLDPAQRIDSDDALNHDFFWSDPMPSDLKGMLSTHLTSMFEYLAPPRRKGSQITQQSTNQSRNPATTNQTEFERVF

COc1ccccc1-c1cc(Nc2cccc(CS(N)(=O)=O)c2)ncn1
Activity (U2OS [1]): inactive
IC50 (U2OS [2]; 120 h): 5.8 µM
Activity (U2OS [2]; time 5.0 day): Dose-Dependent Effect
IC50 (KHOS/NP [3]; 120 h): 6.5 µM
Activity (KHOS/NP [3]; time 5.0 day): Dose-Dependent Effect
Activity (U2OS [4]): Dose-Dependent Effect
Activity (KHOS/NP [5]): Dose-Dependent Effect
Activity (U2OS [6]): Dose-Dependent Effect
Activity (KHOS/NP [7]): Dose-Dependent Effect
inhibition [8]: Dose-Dependent Effect
inhibition [9]: Dose-Dependent Effect
inhibition [10]: Dose-Dependent Effect
inhibition [11]: Dose-Dependent Effect
inhibition [12]: Dose-Dependent Effect
inhibition [13]: Dose-Dependent Effect
Activity (KHOS/NP [14]): inactive
Activity (U2OS [15]): inactive
Activity (KHOS/NP [16]): inactive
viability at 10 µM (U2OS [17]): 91.8%
Activity (U2OS [18]): 6.4%
Activity (U2OS [19]): 1.5%
Activity (U2OS [20]): 0.3%
viability at 10 µM (KHOS/NP [21]): 88.5%
Activity (KHOS/NP [22]): 2.8%
Activity (KHOS/NP [23]): 6%
inhibition (U2OS [24]): Dose-Dependent Effect
inhibition (KHOS/NP [25]): Dose-Dependent Effect
inhibition (U2OS [26]): Dose-Dependent Effect
inhibition (KHOS/NP [27]): Dose-Dependent Effect
Activity (U2OS [28]): 57.4%
Activity (KHOS/NP [29]): 48.8%
